Measurements of several laboratories.
Lines come from different studies, so protocols differ.
RPS6KA2 C-terminal kinase domain: Ribosomal protein S6 kinase alpha-2, C-terminal kinase domain (RPS6KA2, Homo sapiens, UniProt Q15349)
RPS6KA2: Ribosomal protein S6 kinase alpha-2 (RPS6KA2, Homo sapiens, UniProt Q15349)
RPS6KA2 N-terminal kinase domain: Ribosomal protein S6 kinase alpha-2, N-terminal kinase domain (RPS6KA2, Homo sapiens, UniProt Q15349)

NS(=O)(=O)c1cc(NC(=O)C2(c3ccccc3Cl)CC2)ccc1Oc1cccc(Cl)c1 has a remaining binding of 100% (RPS6KA2 C-terminal kinase domain; cell-free assay; competition with immobilised ligand; 1 µM).
For COc1cc(Cl)c(C(=O)N[C@@H](CN[C@H]2CC[C@@H](N)CC2)Cc2ccc(C#N)cc2)cc1-c1ccc(CN[C@H](C)c2ccc(C)cc2)o1, the remaining activity was 106% (RPS6KA2; enzyme activity; inhibitor; 1 µM).
COc1cc2ncnc(Nc3ccc(Oc4ccccc4)cc3C)c2cc1OC gave an inhibition of 3% (RPS6KA2; enzyme activity; inhibitor; 1 µM).
For Cc1ccc(C(=O)Nc2ccc(CN3CCN(C)CC3)c(C(F)(F)F)c2)cc1C#Cc1cnc2cccnn12, the activity vs control was 98% (RPS6KA2; enzyme activity; inhibitor; 23.5 nM).
For O=c1nc(-c2ccccn2)sc2ccccc12, the remaining binding was 100% (RPS6KA2 N-terminal kinase domain; binding; competition with immobilised ligand; 1 µM).
CCCS(=O)(=O)Nc1ccc(F)c(C(=O)c2c[nH]c3ncc(-c4ccc(Cl)cc4)cc23)c1F gave an inhibition of less than 10% (RPS6KA2; enzyme activity; inhibitor; 1 µM).
CO[C@@H](C)c1c(Nc2ccc([C@H](N(C)C(=O)C3CCS(=O)(=O)CC3)C(F)(F)F)cc2)cnc2cc(Cl)nn12 has a remaining binding of 79% (RPS6KA2 C-terminal kinase domain; cell-free assay; competition with immobilised ligand; 1 µM).
Cc1ccc(Nc2nccc(N(C)c3ccc4c(C)n(C)nc4c3)n2)cc1S(N)(=O)=O gave an inhibition of 64% (RPS6KA2; enzyme activity; inhibitor; 10 µM).
The remaining binding of Cc1cnn2ncc(-c3ccnc(N(C)C)n3)c2c1 is reported as 85% (RPS6KA2 N-terminal kinase domain; binding; competition with immobilised ligand; 1 µM).
CCOc1cc(-c2nncn2C)ccc1Nc1ncc2cc(C)nc(NCC(C)(C)C)c2n1 gave an inhibition of less than 15% (RPS6KA2; enzyme activity; inhibitor; FRET; 1 µM).
With CNCc1ccc(-c2cc(-c3nc(-c4ccc(S(=O)(=O)C(C)C)cc4)cnc3N)on2)cc1 the inhibition was 17% (RPS6KA2; enzyme activity; inhibitor; 0.4 µM).
CNC(=O)c1ccc(Nc2ncc(C(F)(F)F)c(NCc3nccnc3N(C)S(C)(=O)=O)n2)cc1 has a remaining binding of 61% (RPS6KA2 C-terminal kinase domain; cell-free assay; competition with immobilised ligand; 0.1 µM).
The remaining binding of C[C@@H]1CCN(c2nccc(-c3cnn4ncccc34)n2)C1 is reported as 45% (RPS6KA2 C-terminal kinase domain; binding; competition with immobilised ligand; 1 µM).
With O=C(NC[C@@H]1[C@H]2CN(C(=O)OCc3cc(C(F)(F)F)cc(C(F)(F)F)c3)C[C@@H]12)c1ccc2[nH]nnc2c1 the remaining binding was 84% (RPS6KA2 C-terminal kinase domain; cell-free assay; competition with immobilised ligand; 1 µM).
With F[C@@H]1CCN(c2nccc(-c3cnn4ncccc34)n2)C1 the remaining binding was 93% (RPS6KA2 N-terminal kinase domain; binding; competition with immobilised ligand; 1 µM).
CNC(=O)Nc1ccc2c(c1)[C@@]1(CC2)OC(=O)N(CC(=O)N(Cc2ccc(F)cc2)[C@@H](C)C(F)(F)F)C1=O gave a remaining binding of 100% (RPS6KA2 C-terminal kinase domain; cell-free assay; competition with immobilised ligand; 1 µM).
For CN(C)c1ncc(F)c(-c2cnn3ncccc23)n1, the remaining binding was 100% (RPS6KA2 N-terminal kinase domain; binding; competition with immobilised ligand; 1 µM).
With Cc1cc(NC(=O)c2cccc3cc(-c4cccc5[nH]nc(N)c45)ccc23)ccc1F the activity vs control was 95% (RPS6KA2; enzyme activity; inhibitor; 0.1 µM).
Nc1ncnc2occ(-c3ccc(NC(=O)Nc4cc(C(F)(F)F)ccc4F)cc3)c12 gave a remaining signal of 2.3% (RPS6KA2 C-terminal kinase domain; cell-free assay; inhibitor; 20 µM).
For N[C@H]1CCN(c2nccc(-c3cnn4ncccc34)n2)C1, the remaining binding was 91% (RPS6KA2 C-terminal kinase domain; binding; competition with immobilised ligand; 1 µM).
For CCCCN(CCCC)C(=O)CN1C[C@@H](c2cc(OC)c3c(c2)OCO3)[C@H](C(=O)O)[C@H]1CC(C)(C)CCC, the remaining binding was 90.2% (RPS6KA2 C-terminal kinase domain; cell-free assay; competition with immobilised ligand; 1 µM).
With c1cnn2ncc(-c3ccnc(N4CCC45COC5)n3)c2c1 the remaining binding was 95% (RPS6KA2 N-terminal kinase domain; binding; competition with immobilised ligand; 1 µM).
CC(C)(C)c1nc2c(s1)c1nc(N)ncc1c1ccc(NS(=O)(=O)c3c(F)cccc3F)c(F)c12 has a remaining activity of 84% (RPS6KA2; enzyme activity; inhibitor; radiometric; 1 µM).
For O=C(NCCCC1CCCCC1)c1ccc(CNC(=O)c2cnn(-c3ccccc3)c2C(F)(F)F)cc1, the remaining binding was 96% (RPS6KA2 C-terminal kinase domain; cell-free assay; competition with immobilised ligand; 0.1 µM).
